Test results published in ChEMBL document CHEMBL1255303, “In vitro and in vivo antifungal activities of T-2307, a novel arylamidine” (2008).
Values after ≈ are worked out from the molar mass of the structure shown. Starred links: 1 amine or outer side, 2 acyl side, 3 side chain; linkers in the order of their positions; H or OH if unused. Positions of bridges follow the written chain, without caps; N, C: chain ends. Non-standard residues stand in square brackets, D forms with d. Residues, ends and D or L forms follow the SMILES beside them. *: point of attachment. hTyr(3S-OH,4S-OH,3'-OSO3H) = N[C@H](C(=O)O)[C@H](O)[C@@H](O)c1ccc(O)c(OS(=O)(=O)O)c1; Orn(4R-OH,5R-OH) = O=C([C@H](C[C@@H](O)[C@@H](O)N[*:3])N[*:1])[*:2]; Pro(3S-OH,4S-Me) = C[C@H]1CN[C@H](C(=O)O)[C@H]1O; X1 = CCCCCOc1ccc(-c2cc(-c3ccc(C(=O)*)cc3)no2)cc1; Gln(3R-OH) = NC(=O)C[C@@H](O)[C@H](N)C(=O)O; Hyp = O=C(O)[C@@H]1C[C@@H](O)CN1

Experiments:
Format in all cases: functional
Aspergillus fumigatus [1] = test: Antifungal activity against Aspergillus fumigatus IFM 49895 after 48 hrs by broth microdilution method; settings: IFM 49895, 48 h
In short: (§1)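 CLSI M27-A2 (yeasts) / M38-A (moulds) broth microdilution in RPMI 1640 buffered to pH 7.0 with 0.165 M MOPS. Malassezia furfur got the same medium supplemented with glucose, bile salts, glycerol, glycerol monostearate and Tween 20. Final inoculum 0.65 × 10^3–2.5 × 10^3 CFU/ml for yeasts and 0.87 × 10^4–3.8 × 10^4 CFU/ml for filamentous fungi. Incubation at 35°C except M. racemosus and F. solani, which were held at 30°C.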

[2] = system: Meyerozyma guilliermondii; test: Antifungal activity against Candida guilliermondii IFO 10279 after 48 hrs by broth microdilution method; settings: IFO 10279, 48 h; in short: as §1
[3] = system: Meyerozyma guilliermondii; test: Antifungal activity against Candida guilliermondii clinical isolates after 48 hrs by broth microdilution method
In short: (§2)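 Clinical isolates from Japanese hospitals or culture collections were tested by broth microdilution in RPMI 1640-MOPS. Inoculum was 0.57 × 10^3–2.5 × 10^3 CFU/ml for yeasts and 0.4 × 10^4–3.3 × 10^4 CFU/ml for filamentous fungi. Incubation was at 35°C for about 48 h, or 72 h where footnoted. Results were summarised as MIC range, MIC50 and MIC90.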

Candida albicans [4] = test: Antifungal activity against Candida albicans ATCC 64124 after 47 hrs by broth microdilution method; settings: ATCC 64124, 47 h
In short: (§3)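 Fluconazole-resistant or susceptible-dose-dependent ATCC C. albicans strains were tested by CLSI M27-A2 broth microdilution in RPMI 1640–0.165 M MOPS, pH 7.0, with a final inoculum of 1.1–1.5 × 10^3 CFU/ml at 35°C for about 47 h. MIC was the lowest concentration with a prominent (~50%) turbidity decrease relative to growth control; amphotericin B was read at complete inhibition.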

Candida albicans [5] = test: Antifungal activity against Candida albicans ATCC 24433 after 48 hrs by broth microdilution method; settings: ATCC 24433, 48 h
In short: (§4)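 CLSI M27-A2 (yeasts) or M38-A (A. fumigatus) broth microdilution in RPMI 1640 buffered to pH 7.0 with 0.165 M MOPS. Final inocula were 0.65–2.5 × 10^3 CFU/ml for yeasts and 0.87–3.8 × 10^4 CFU/ml for filamentous fungi. Incubation was at 35°C for about 48 h (72 h for C. neoformans). MIC was the lowest concentration giving a prominent (~50%) turbidity drop versus growth control; amphotericin B required complete inhibition.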

Candida albicans [6] = test: Antifungal activity against Candida albicans ATCC MYA-1003 after 47 hrs by broth microdilution method; settings: ATCC MYA-1003, 47 h; in short: as §3
Aspergillus fumigatus [7] = test: Antifungal activity against Aspergillus fumigatus TIMM 0063 after 48 hrs by broth microdilution method; settings: TIMM 0063, 48 h; in short: as §1
Cryptococcus neoformans [8] = test: Antifungal activity against Cryptococcus neoformans TIMM 0354 after 72 hrs by broth microdilution method; settings: TIMM 0354, 72 h; in short: as §4
Candida parapsilosis = test: Antifungal activity against Candida parapsilosis NBRC 10219 after 48 hrs by broth microdilution method; settings: Lodderomyces parapsilosis, NBRC 10219, 48 h; in short: as §4
Trichosporon asahii = test: Antifungal activity against Trichosporon asahii JCM 2466 after 48 hrs by broth microdilution method; settings: JCM 2466, 48 h; in short: as §1
Aspergillus fumigatus [9] = test: Antifungal activity against Aspergillus fumigatus ATCC 16424 after 48 hrs by broth microdilution method; settings: ATCC 16424, 48 h; in short: as §4
Malassezia furfur = test: Antifungal activity against Malassezia furfur NBRC 0656 after 48 hrs by broth microdilution method; settings: NBRC 0656, 48 h; in short: as §1
Candida albicans [10] = test: Antifungal activity against Candida albicans ATCC MYA-575 after 47 hrs by broth microdilution method; settings: ATCC MYA-575, 47 h; in short: as §3
Rhizopus arrhizus = test: Antifungal activity against Rhizopus oryzae NBRC 31005 after 24 hrs by broth microdilution method; settings: NBRC 31005, 24 h; in short: as §1
Pichia kudriavzevii = test: Antifungal activity against Candida krusei clinical isolates after 48 hrs by broth microdilution method
In short: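 Japanese hospital Candida isolates were tested by CLSI M27-A2 broth microdilution in RPMI 1640–MOPS, pH 7.0, with inocula of 0.57–2.5 × 10^3 CFU/ml at 35°C for about 48 h. Inocula came from 24-h potato dextrose agar cultures. MIC was the lowest concentration with about 50% turbidity reduction versus growth control (complete inhibition for amphotericin B). Range, MIC50 and MIC90 were reported.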

Saccharomyces cerevisiae = test: Antifungal activity against Saccharomyces cerevisiae ATCC 24657 after 48 hrs by broth microdilution method; settings: ATCC 24657, 48 h; in short: as §1
Candida albicans [11] = test: Antifungal activity against Candida albicans ATCC 10261 after 48 hrs by broth microdilution method; settings: ATCC 10261, 48 h; in short: as §1
Nakaseomyces glabratus = test: Antifungal activity against Candida glabrata ATCC 90030 after 48 hrs by broth microdilution method; settings: ATCC 90030, 48 h; in short: as §1
Aspergillus terreus = test: Antifungal activity against Aspergillus terreus NBRC 33026 after 48 hrs by broth microdilution method; settings: NBRC 33026, 48 h; in short: as §1
Candida albicans [12] = test: Antifungal activity against Candida albicans clinical isolates after 48 hrs by broth microdilution method; in short: as §2
Candida albicans [13] = test: Antifungal activity against Candida albicans TIMM 1623 after 48 hrs by broth microdilution method; settings: TIMM 1623, 48 h; in short: as §1
Candida albicans [14] = test: Antifungal activity against Candida albicans TIMM 1623 infected ICR mouse after 6 days; settings: TIMM 1623, 144 h
In short: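 Male ICR mice, 4 weeks old and SPF, were made neutropenic with intraperitoneal cyclophosphamide. The schedule was 200 mg/kg on day −3 (day −4 for Cryptococcus) plus 100 mg/kg on day +1. Infection was by tail-vein injection of 0.2 ml suspension: C. albicans 3.0 × 10^4, C. neoformans 9.1 × 10^4, A. fumigatus conidia 8.4 × 10^4 CFU/mouse. Drugs were given subcutaneously once daily for 7 days from 2 h post-infection; controls received saline. Groups had 8–10 mice.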

Cryptococcus neoformans [15] = test: Antifungal activity against Cryptococcus neoformans ATCC 90112 after 72 hrs by broth microdilution method; settings: ATCC 90112, 72 h; in short: as §4
Cryptococcus neoformans [16] = test: Antifungal activity against Cryptococcus neoformans clinical isolates after 72 hrs by broth microdilution method; in short: as §2

Q: `CCCCCOc1ccc(-c2cc(-c3ccc(C(=O)N[C@H]4C[C@@H](O)[C@@H](O)NC(=O)[C@@H]5[C@@H](O)[C@@H](C)CN5C(=O)[C@H]([C@H](O)CC(N)=O)NC(=O)[C@H]([C@H](O)[C@@H](O)c5ccc(O)c(OS(=O)(=O)O)c5)NC(=O)[C@@H]5C[C@@H](O)CN5C(=O)[C@H]([C@@H](C)O)NC4=O)cc3)no2)cc1` [MICAFUNGIN] (X1-[Orn(4R-OH,5R-OH)]T[Hyp][hTyr(3S-OH,4S-OH,3'-OSO3H)][Gln(3R-OH)][Pro(3S-OH,4S-Me)]; lactam 1-C) was tested. Which MFC (Aspergillus fumigatus [1]) did it give?
A: > 64 µg/mL

Q: And the MIC (Aspergillus fumigatus [1])?
A: 0.0313 µg/mL (≈ 0.0246 µM)

Q: And the MFC [2]?
A: 8 µg/mL (≈ 6.3 µM)

Q: What about the MIC [2] of the same molecule?
A: 0.5 µg/mL (≈ 0.394 µM)

Q: What about the MIC50 [3] of the same molecule?
A: 1 µg/mL (≈ 0.787 µM)

Q: And the MIC90 [3]?
A: 1 µg/mL (≈ 0.787 µM)

Q: And the MIC (Candida albicans [4])?
A: 0.0625 µg/mL (≈ 0.0492 µM)

Q: And the MFC (Candida albicans [5])?
A: 0.25 µg/mL (≈ 0.197 µM)

Q: What about the MIC (Candida albicans [5]) of the same molecule?
A: 0.0313 µg/mL (≈ 0.0246 µM)

Q: And the MIC (Candida albicans [6])?
A: 0.125 µg/mL (≈ 0.0984 µM)

Q: What about the MFC (Aspergillus fumigatus [7]) of the same molecule?
A: > 64 µg/mL

Q: And the MIC (Aspergillus fumigatus [7])?
A: 0.0156 µg/mL (≈ 0.0123 µM)

Q: What about the MFC (Cryptococcus neoformans [8]) of the same molecule?
A: > 64 µg/mL

Q: And the MIC (Cryptococcus neoformans [8])?
A: > 64 µg/mL

Q: What about the MFC (Candida parapsilosis) of the same molecule?
A: > 32 µg/mL

Q: And the MIC (Candida parapsilosis)?
A: 2 µg/mL (≈ 1.57 µM)

Q: What about the MFC (Trichosporon asahii) of the same molecule?
A: > 64 µg/mL

Q: What about the MIC (Trichosporon asahii) of the same molecule?
A: > 64 µg/mL

Q: And the MFC (Aspergillus fumigatus [9])?
A: > 64 µg/mL

Q: What about the MIC (Aspergillus fumigatus [9]) of the same molecule?
A: 0.0313 µg/mL (≈ 0.0246 µM)

Q: What about the MFC (Malassezia furfur) of the same molecule?
A: > 64 µg/mL

Q: What about the MIC (Malassezia furfur) of the same molecule?
A: > 64 µg/mL

Q: What about the MIC (Candida albicans [10]) of the same molecule?
A: 0.125 µg/mL (≈ 0.0984 µM)

Q: And the MFC (Rhizopus arrhizus)?
A: > 64 µg/mL

Q: What about the MIC (Rhizopus arrhizus) of the same molecule?
A: > 64 µg/mL

Q: And the MIC50 (Pichia kudriavzevii)?
A: 0.5 µg/mL (≈ 0.394 µM)

Q: What about the MIC90 (Pichia kudriavzevii) of the same molecule?
A: 0.5 µg/mL (≈ 0.394 µM)

Q: And the MFC (Saccharomyces cerevisiae)?
A: 1 µg/mL (≈ 0.787 µM)

Q: What about the MIC (Saccharomyces cerevisiae) of the same molecule?
A: 0.5 µg/mL (≈ 0.394 µM)

Q: And the MFC (Candida albicans [11])?
A: 0.25 µg/mL (≈ 0.197 µM)

Q: What about the MIC (Candida albicans [11]) of the same molecule?
A: 0.0313 µg/mL (≈ 0.0246 µM)

Q: And the MFC (Nakaseomyces glabratus)?
A: 0.0313 µg/mL (≈ 0.0246 µM)

Q: What about the MIC (Nakaseomyces glabratus) of the same molecule?
A: 0.0313 µg/mL (≈ 0.0246 µM)

Q: What about the MFC (Aspergillus terreus) of the same molecule?
A: > 64 µg/mL

Q: And the MIC (Aspergillus terreus)?
A: 0.0313 µg/mL (≈ 0.0246 µM)

Q: What about the MIC50 (Candida albicans [12]) of the same molecule?
A: 0.0625 µg/mL (≈ 0.0492 µM)

Q: And the MIC90 (Candida albicans [12])?
A: 0.125 µg/mL (≈ 0.0984 µM)

Q: And the MFC (Candida albicans [13])?
A: 4 µg/mL (≈ 3.15 µM)

Q: And the MIC (Candida albicans [13])?
A: 0.0625 µg/mL (≈ 0.0492 µM)

Q: What about the ED50 (Candida albicans [14]) of the same molecule?
A: 0.182 mg/kg

Q: And the MFC (Cryptococcus neoformans [15])?
A: > 64 µg/mL

Q: And the MIC (Cryptococcus neoformans [15])?
A: > 64 µg/mL

Q: And the MIC (Cryptococcus neoformans [16])?
A: > 64 µg/mL

Q: What about the MIC50 (Cryptococcus neoformans [16]) of the same molecule?
A: > 64 µg/mL

Q: And the MIC90 (Cryptococcus neoformans [16])?
A: > 64 µg/mL
